# According to ChEMBL document CHEMBL4011629, “New Disubstituted Quindoline Derivatives Inhibiting Burkitt's Lymphoma Cell Proliferation by Impeding c-MYC Transcription” (J Med Chem, 2017):
# Calls of active or inactive are those of the source. The rule behind the calls is not given here.
# Columns and labels:
# Raji = assay: Antitumor activity against human Raji cells xenografted in NOD/SCID nude mouse assessed as reduction in tumor weight at 1 mg/kg, ip administered once in 2 days for 2 weeks relative to control; assay type: functional, organism-based
# How it was run: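 NOD/SCID mice were implanted subcutaneously in the underarm with RAJI cells (5 × 10^6 per 100 μL of RPMI 1640 with 10% serum). Tumours reached […] after 1 week, and mice were then randomised. […] Tumour volume was recorded daily and tumour weight at the end.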
# Mus musculus [1] = assay: Toxicity in NOD/SCID nude mouse xenografted with human Raji cells assessed as reduction in body weight at 1 mg/kg, ip administered once in 2 days for 2 weeks measured every day during compound dosing; assay type: organism-based; conditions: in vivo
# How it was run: (§1)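 NOD/SCID mice implanted subcutaneously in the underarm with 5 × 10^6 RAJI cells in 100 μL RPMI 1640 with 10% serum; tumours grown about 1 week, then mice randomized. Body weight recorded daily; organ weights taken at end.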
# Mus musculus [2] = assay: Toxicity in NOD/SCID nude mouse xenografted with human Raji cells assessed as reduction in viscera weight at 1 mg/kg, ip administered once in 2 days for 2 weeks measured every day during compound dosing; assay type: organism-based; conditions: in vivo; how it was run: as §1
smiles,measurement,setting,value
COc1cccc2c1C(=O)c1c(O)c3c(c(O)c1C2=O)C[C@@](O)(C(=O)CO)C[C@@H]3O[C@H]1C[C@H](N)[C@H](O)[C@H](C)O1 [DOXORUBICIN],Activity,Raji,Active
same,Activity,Mus musculus [1],Toxic
same,Activity,Mus musculus [2],Toxic
